Experiment [1] deals with Mus musculus. The experiment can be described thus: Antidepressant activity was measured by the inhibition of tetrabenazine (TBZ) ptosis in mice after i.p. administration. The format is functional. The settings on record: ip. A digest of the protocol:
(§1)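 Male Charles River CD-1 mice (20–30 g), groups of five, dosed ip with compound in distilled water plus a few drops of Tween 80. Tetrabenazine methanesulfonate was given at 40 mg/kg ip 30 min later. After another 30 min, ptosis was scored 0–2 (eyes open, half-open, closed). ED50 and 95% confidence intervals came from linear regression of the scores.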

In experiment [2] the test system is Mus musculus. The experiment can be described thus: Antidepressant activity was measured by the inhibition of tetrabenazine (TBZ) ptosis in mice after po administration […]. The format is functional.
Experiment [3] deals with Rattus norvegicus. In words: Antidepressant activity was measured by the potentiation of head twitching induced by 5-hydroxy-tryptophan in pargyline-pretreated rats after ip administration. The format is functional. A digest of the protocol:
(§2)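 Male Wistar rats (150–200 g), six per group (ten per dose in dose-range runs), received pargyline HCl 75 mg/kg sc 4 h before testing. Compound in distilled water plus Tween 80 was given ip 30 min before, then L-5-HTP 1.0 mg/kg ip. From 5 min after 5-HTP, rats were observed 15 min for head twitching with coarse tremors. Results are percent potentiation normalized to vehicle; ED50 with 95% limits by linear regression.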

The subject of experiment [4] is Mus musculus. The experiment can be described thus: Antidepressant activity was measured by the inhibition of tetrabenazine (TBZ) ptosis in mice after ip administration. Format: functional. A digest of the protocol: as §1
The subject of experiment [5] is Mus musculus. In words: Antidepressant activity was measured by the inhibition of tetrabenazine (TBZ) ptosis in mice after po administration. The format is functional. A digest of the protocol:
(§3)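 Male Charles River CD-1 mice (20–30 g), groups of five, dosed orally with compound in distilled water plus a few drops of Tween 80. Tetrabenazine methanesulfonate was given at 40 mg/kg ip 60 min later. After another 30 min, ptosis was scored 0–2 (eyes open, half-open, closed). ED50 and 95% confidence intervals came from linear regression of the scores.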

In experiment [6] the test system is Mus musculus. In words: Antidepressant activity was measured by the inhibition of tetrabenazine ptosis in mice after po administration. The format is functional. A digest of the protocol: as §3
Experiment [7] deals with Rattus norvegicus. The experiment can be described thus: Antidepressant activity was measured by the potentiation of head twitching induced by 5-hydroxy-tryptophan in pargyline-pretreated rats after ip administration; d= Seizures before 5-HTP dosing. The format is functional, organism-based. Put shortly: as §2
The test system of experiment [8] is Rattus norvegicus. In words: Antidepressant activity was measured by the potentiation of head twitching induced by 5-hydroxy-tryptophan in pargyline-pretreated rats after po administration.
Experiment [9] has as its system Rattus norvegicus. The experiment can be described thus: Antidepressant activity was measured by the potentiation of head twitching induced by 5-hydroxy-tryptophan in pargyline-pretreated rats after ip administration;d=Seizures before 5-HTP dosing. Format: functional, organism-based. A digest of the protocol: as §2

SMILES strings stand for the structures. A value given as a limit tells only on which side of the number the result lay.

Consider `c1ccc(C2SC3(CCNCC3)c3ccccc32)cc1` (stereo not given), for which the ED50 in the experiment with Mus musculus [1] is 1.1 mg/kg; in the experiment on Mus musculus [2] it was 1.1 mg/kg; in the experiment with Rattus norvegicus [3] it was 3 mg/kg.

For `Cc1ccc(C2SC3(CCN(C)CC3)c3ccccc32)cc1` (stereo not given), the values for the ED50 in the experiment with Mus musculus [1] and with Rattus norvegicus [3] were ~3 mg/kg and 1 mg/kg, respectively.

In the case of `CNCCCN1c2ccccc2CCc2ccccc21` [DESIPRAMINE], the ED50 was 0.8 mg/kg in the experiment with Mus musculus [4], 1.6 mg/kg in the experiment on Mus musculus [5] and > 10 mg/kg with Rattus norvegicus [3].

For `Br.CN1CCC2(CC1)SC(c1ccccc1F)c1ccccc12` (stereo not given), the figures for the 50% effective dose (ED50) in the experiment on Mus musculus [1], in the experiment on Mus musculus [6] and with Rattus norvegicus [3] were 3 mg/kg, 2.1 mg/kg and > 10 mg/kg, respectively.

Consider `Clc1ccc(C2SC3(CCNCC3)c3ccccc32)cc1Cl` (stereo not given), for which the ED50 is 0.82 mg/kg with Mus musculus [6] and 0.4 mg/kg in the experiment on Rattus norvegicus [3].

On to `CN1CCC2(CC1)SC(c1ccc(Cl)c(Cl)c1)c1ccccc12` (stereo not given), for which the ED50 in the experiment on Mus musculus [1] amounted to 3.5 mg/kg; in the experiment on Mus musculus [6], 6.1 mg/kg; in the experiment on Rattus norvegicus [3], 0.58 mg/kg.

Take `Fc1ccc(C2SC3(CCNCC3)c3ccccc32)cc1` (stereo not given): the values for the ED50 in the experiment on Mus musculus [1], in the experiment on Mus musculus [6] and in the experiment with Rattus norvegicus [3] were 0.67 mg/kg, 2.1 mg/kg and 0.32 mg/kg, respectively.

As to `Cc1cccc(C2SC3(CCNCC3)c3ccccc32)c1` (stereo not given), the results for the 50% effective dose (ED50) in the experiment with Mus musculus [1], in the experiment with Mus musculus [6] and with Rattus norvegicus [3] were 1.9 mg/kg, 2.9 mg/kg and 0.71 mg/kg, respectively.

Consider `CN(C)CCC=C1c2ccccc2CCc2ccccc21` [AMITRIPTYLINE], for which the ED50 was found to be 1.5 mg/kg with Mus musculus [1], 7.8 mg/kg in the experiment with Mus musculus [6] and 7.1 mg/kg in the experiment with Rattus norvegicus [3].

With `CN1CCC2(CC1)SC(c1ccccc1)c1ccc(F)cc12` (stereo not given), the ED50 is 1.8 mg/kg in the experiment on Mus musculus [1], 2.8 mg/kg in the experiment on Mus musculus [6] and > 10 mg/kg in the experiment with Rattus norvegicus [3].

Consider `CN1CCC2(CC1)SC(c1cccc(F)c1)c1ccccc12` (stereo not given), for which the values for the 50% effective dose (ED50) with Mus musculus [1], in the experiment with Mus musculus [6] and in the experiment with Rattus norvegicus [3] were 0.83 mg/kg, 3.3 mg/kg and > 10 mg/kg, respectively.

Consider `Br.CN1CCC2(CC1)SC(c1cccc(Cl)c1)c1ccccc12` (stereo not given), for which the results for the ED50 with Mus musculus [1], in the experiment on Mus musculus [6] and with Rattus norvegicus [7] were 0.9 mg/kg, 1.3 mg/kg and “Seizures before dosing”, respectively.

Regarding `Fc1cccc(C2SC3(CCNCC3)c3ccccc32)c1` (stereo not given), the values for the ED50 in the experiment on Mus musculus [6] and in the experiment with Rattus norvegicus [3] were 3.1 mg/kg and 0.16 mg/kg, respectively.

As to `CN1CCC2(CC1)SC(c1ccccc1)c1ccccc12` (stereo not given), the results for the ED50 with Mus musculus [4], in the experiment on Mus musculus [5] and in the experiment with Rattus norvegicus [3] were 2.5 mg/kg, 4.6 mg/kg and 3.4 mg/kg, respectively.

Take `Fc1ccccc1C1SC2(CCNCC2)c2ccccc21` (stereo not given): the 50% effective dose (ED50) came out at 0.78 mg/kg in the experiment on Mus musculus [1], 6.6 mg/kg with Mus musculus [6] and 3.9 mg/kg in the experiment on Rattus norvegicus [3].

`CN1CCC2(CC1)SC(c1ccc(Cl)cc1)c1ccccc12` (stereo not given): the ED50 was determined as 1.3 mg/kg with Mus musculus [1], 1.4 mg/kg with Mus musculus [6] and 0.4 mg/kg in the experiment with Rattus norvegicus [3].

Turning to `Clc1ccccc1C1SC2(CCNCC2)c2ccccc21` (stereo not given), the ED50 with Mus musculus [6] was 2.2 mg/kg; with Rattus norvegicus [3] it was 4.4 mg/kg.

For the compound `CN1CCC2(CC1)SC(c1ccc(F)cc1)c1ccccc12` (stereo not given), the ED50 came to 1.4 mg/kg in the experiment with Mus musculus [1], 3.1 mg/kg in the experiment on Mus musculus [6] and 1.5 mg/kg in the experiment on Rattus norvegicus [3].

For `Cc1ccc(C2SC3(CCNCC3)c3ccccc32)cc1` (stereo not given), the ED50 with Mus musculus [1] was determined as 0.69 mg/kg; with Mus musculus [6], 3.6 mg/kg; in the experiment on Rattus norvegicus [3] it was 0.16 mg/kg.

Consider `FC(F)(F)c1cccc(C2SC3(CCNCC3)c3ccccc32)c1` (stereo not given), for which the ED50 with Mus musculus [1] stood at 1.2 mg/kg; in the experiment on Mus musculus [6], 1.7 mg/kg.

With `Br.Cc1cccc(C2SC3(CCN(C)CC3)c3ccccc32)c1` (stereo not given), the values for the ED50 in the experiment with Mus musculus [1] and in the experiment on Rattus norvegicus [3] were ~20 mg/kg and > 2 mg/kg, respectively.

In the case of `Cc1ccccc1C1SC2(CCNCC2)c2ccccc21` (stereo not given), the ED50 was found to be 1.4 mg/kg in the experiment on Mus musculus [6] and 2.8 mg/kg in the experiment on Rattus norvegicus [3].

Regarding `Clc1ccc(C2SC3(CCNCC3)c3ccccc32)cc1` (stereo not given), the ED50 stood at 2.1 mg/kg in the experiment on Mus musculus [1], 1.6 mg/kg in the experiment with Mus musculus [6], 0.03 mg/kg with Rattus norvegicus [3] and 0.78 mg/kg with Rattus norvegicus [8].

As for `CNCCC(Oc1ccc(C(F)(F)F)cc1)c1ccccc1` (stereo not given) [FLUOXETINE], the ED50 in the experiment on Rattus norvegicus [3] was found to be 0.6 mg/kg.

Turning to `Clc1ccc(C2SC3(CCNCC3)c3ccccc32)c(Cl)c1` (stereo not given), the ED50 was found to be 2.4 mg/kg in the experiment on Mus musculus [1], 3.8 mg/kg in the experiment on Mus musculus [6] and 2.2 mg/kg in the experiment with Rattus norvegicus [3].

For the compound `CN1CCC2(CC1)SC(c1ccccc1Cl)c1ccccc12` (stereo not given), the ED50 in the experiment with Mus musculus [1] is 0.6 mg/kg; in the experiment on Mus musculus [6], 3.6 mg/kg; with Rattus norvegicus [3], 10.1 mg/kg.

`Br.CN1CCC2(CC1)SC(c1ccc(Cl)cc1Cl)c1ccccc12` (stereo not given): the figures for the 50% effective dose (ED50) in the experiment with Mus musculus [1], with Mus musculus [6] and with Rattus norvegicus [3] were 1.6 mg/kg, 3.8 mg/kg and 0.91 mg/kg, respectively.

In the case of `CN1CCC2(CC1)SC(c1cccc(C(F)(F)F)c1)c1ccccc12` (stereo not given), the ED50 was determined as 0.73 mg/kg in the experiment with Mus musculus [1], 1.6 mg/kg in the experiment with Mus musculus [6] and 0.52 mg/kg with Rattus norvegicus [3].

As to `Clc1cccc(C2SC3(CCNCC3)c3ccccc32)c1` (stereo not given), the ED50 is 0.52 mg/kg in the experiment with Mus musculus [1], 1.8 mg/kg in the experiment on Mus musculus [6] and “Seizures before dosing” with Rattus norvegicus [9].

Take `Cc1ccccc1C1SC2(CCN(C)CC2)c2ccccc21` (stereo not given): the figures for the ED50 in the experiment on Mus musculus [1], in the experiment on Mus musculus [6] and in the experiment on Rattus norvegicus [3] were 0.77 mg/kg, 1.3 mg/kg and > 10 mg/kg, respectively.

On to `CN(C)CCCN1c2ccccc2CCc2ccc(Cl)cc21` [CLOMIPRAMINE], for which the results for the ED50 with Mus musculus [4], in the experiment on Mus musculus [5] and with Rattus norvegicus [3] were 0.73 mg/kg, 3.5 mg/kg and 3.1 mg/kg, respectively.

Broadly, the ED50 is the dose that gives a 50% effect, or the effect in half of the subjects.

For the origin of these results see ChEMBL document CHEMBL1121718, “Novel tetracyclic spiropiperidines. 1. 3-Aryl-1,3-dihydrospiro[benzo[c]thiophene-1,4'-piperidines] as potential antidepressants” (1981).
